Test [1] has as its system Canis familiaris. The experiment in a line: Positive inotropic activity in anesthetized dogs. The test is classed as functional. To be noted: Canis lupus familiaris. In outline:
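Anesthetized dogs received increasing intravenous half-log doses across 0.001–1.0 mg/kg. dP/dtmax was recorded while heart rate and aortic pressure were monitored. ED50 was taken from the linear part of each animal's dose–response curve by least squares, then averaged as mean and SEM.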

Test [2] concerns Canis familiaris. The experiment in a line: Positive inotropic effect (increased myocardial contractility) in anesthetized dogs at 0.001-0.10 mg/kg intravenous administration, range 10.5-148.5.
Test [3] concerns Canis familiaris. The experiment in a line: Positive inotropic effect (increase in heart rate) in anesthetized dogs at 0.001-1.0 mg/kg intravenous administration, range is 2.5-43.8. The test is classed as functional, Canis lupus familiaris. In outline:
(§1)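 Anesthetized dogs were given increasing intravenous half-log doses within 0.001–1.0 mg/kg. Heart rate, aortic blood pressure and dP/dtmax were recorded simultaneously. Changes are expressed as percent of control, with mean ± error at each dose.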

The subject of test [4] is Canis familiaris. The test is described as follows: Positive inotropic effect (increased myocardial contractility) in chronically instrumented conscious dogs at 0.1 mg/kg oral administration for 6 hours.
In test [5] the test system is Canis familiaris. The test is described as follows: Positive inotropic effect (reduced mean aortic blood pressure) in anesthetized dogs at 0.001-1.0 mg/kg intravenous administration. The test is classed as functional, Canis lupus familiaris, Artery. Put shortly: as §1
For test [6], the system named is Canis familiaris. The test is described as follows: Positive inotropic effect (increase in heart rate) in chronically instrumented conscious dogs at 0.1 mg/kg oral administration for 6 hours.
Test [7] concerns Canis familiaris. The test is described as follows: Positive inotropic effect (increased myocardial contractility) in chronically instrumented conscious dogs at 1.0 mg/kg oral administration for 6 hours. The test is classed as functional, Canis lupus familiaris.
For another test, the species on record is Bos taurus. The experiment in a line: Percent inhibition of crude bovine cardiac phosphodiesterase at 190 uM.
For test [8], the system named is Canis familiaris. The test is described as follows: Positive inotropic effect (reduced mean aortic blood pressure) in anesthetized dogs at 0.001-1.0 mg/kg intravenous administration, range 0.7-22.4. The test is classed as functional, Canis lupus familiaris, Artery. Put shortly:
as §1

Test [9] relates to Canis familiaris. The test is described as follows: Positive inotropic effect (increase in heart rate) in anesthetized dogs at 0.001-1.0 mg/kg intravenous administration, range is 1.2-33.8. The test is classed as functional, Canis lupus familiaris. Put shortly:
as §1

Test [10] has as its system Canis familiaris. The test is described as follows: Positive inotropic effect (increase in heart rate) in chronically instrumented conscious dogs at 1.0 mg/kg oral administration for 6 hours. The test is classed as functional, Canis lupus familiaris.
In test [11] the test system is Canis familiaris. The test is described as follows: Positive inotropic effect (increased myocardial contractility) in anesthetized dogs at 0.01-1.0 mg/kg intravenous administration, range 10.2-146.7.

Values joined by “and” are separate entries in the source; they are usually repeats but may differ in a detail not shown here. Equal values may be shown once.

In turn, `CC1CC(O)=NN=C1c1ccc(-n2ccnc2)cc1` (configuration not stated) [CI-930] displayed an ED50 with Canis familiaris [1] of 0.013 mg/kg. Besides, the dP/dt max was determined as 10.5 in the test with Canis familiaris [2] and 50.2 in the test with Canis familiaris [4]. The Heart rate with Canis familiaris [3] amounted to 2.5; in the test on Canis familiaris [6], 41.6. Also, the Blood pressure with Canis familiaris [5] is 19 and 7.4.
In the test with Canis familiaris [1], `CSc1ccc(C(=O)c2[nH]c(=O)[nH]c2C)cc1` [ENOXIMONE] yielded an ED50 of 0.283 mg/kg.
For the compound `O=C1CCC(c2ccc(-n3ccnc3)cc2)=NN1` [IMAZODAN], the dP/dt max with Canis familiaris [7] is given as 42.6; in the test with Canis familiaris [11], 10.2. The 50% effect level with Canis familiaris [1] (ED50) was put at a dose of 0.045 mg/kg. The compound further returned an inhibition in the test listed under Bos taurus of 50%. Also, in the test with Canis familiaris [8], the Blood pressure is 0.7. The Heart rate in the test on Canis familiaris [9] turned out to be 0; with Canis familiaris [10], 48.1.
In turn, `Nc1cc(-c2ccncc2)c[nH]c1=O` [INAMRINONE] had an ED50 in the test with Canis familiaris [1] of 0.389 mg/kg.
`Cc1[nH]c(=O)c(C#N)cc1-c1ccncc1` [MILRINONE] displayed an ED50 in the test with Canis familiaris [1] of 0.037 mg/kg.
For the compound `COc1cc([S+](C)[O-])ccc1-c1nc2cccnc2[nH]1` (configuration not stated) [SULMAZOLE], the ED50 in the test on Canis familiaris [1] turned out to be 0.435 mg/kg. Against the preceding compound, the ED50 is about 12-fold higher.

For the origin of these results see ChEMBL document CHEMBL1122742, “Cardiotonic agents. 1. 4,5-Dihydro-6-[4-(1H-imidazol-1-yl)phenyl]-3 (2H)-pyridazinones: novel positive inotropic agents for the treatment of congestive heart failure” (J Med Chem, 1984).
